Results gathered from unrelated publications.
Compare with care: the assays were run in different laboratories.
Cell line: HOP-92
Observed: cell growth or viability

Structure (SMILES) | method | tested at | time | quantity | result
COc1ccc(C(=O)/C=C/c2cccc(Br)c2)cc1S(N)(=O)=O | SRB |  | 48 h | GI50 | 1800 nM
O=C1NCCc2[nH]c(-c3ccncc3)cc21 |  |  |  | IC50 | 6400 nM
CCc1n(Cc2ccc3ccccc3n2)cc[n+]1Cc1ccc2ccccc2c1 | SRB |  |  | TGI | 671 nM
O=C1Nc2ccccc2C1=NNc1nnc2n1N=C(c1ccccc1)CS2 | SRB | 10 µM |  | inhibition | 36%
CCCCc1n(Cc2ccc3ccccc3n2)cc[n+]1Cc1ccc2ccccc2n1 | SRB |  |  | TGI | 3360 nM
COc1ccc(C(=O)/C=C/c2cccnc2)cc1S(N)(=O)=O | SRB | 10 µM |  | inhibition | 44%
O=C1NC(=NCc2cccs2)S/C1=C\c1ccc2ncccc2c1 |  |  |  | IC50 | 6040 nM
COc1ccc(-c2ccc(-c3ccc(C(=N)N)nc3)s2)cc1 | SRB |  |  | GI50 | 1500 nM
COc1cccc(Oc2ccccc2NC(=O)CNC(=O)c2cccc3ccccc23)c1 | SRB |  | 48 h | GI50 | 204 nM
COc1ccc(-c2ccc(-c3ccc(C(=N)N)nc3)s2)cc1Cl | SRB |  |  | GI50 | 1630 nM
CCCc1n(Cc2ccc3ccccc3n2)cc[n+]1Cc1ccc2ccccc2n1 | SRB |  |  | TGI | 3230 nM
